Assay results taken from ChEMBL document CHEMBL3124791 (J Med Chem, 2014).
Converted amounts (≈) assume the structure as drawn. The source made the active and inactive calls. The rule behind the calls is not given here.

Tests used:
[1] = tested on: A549; experiment: Cytotoxicity against human A549 cells by SRB assay; assay type: functional
Procedure, shortened: (§1)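 Sulforhodamine B growth assay across A-549, KB, P-gp-expressing KBvin and DU145 lines. […] Mean ± SD, at least triplicate.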

[2] = tested on: KB; experiment: Cytotoxicity against human KB cells by SRB assay; assay type: functional; procedure, shortened: as §1
[3] = tested on: DU-145; experiment: Cytotoxicity against human DU145 cells by SRB assay; assay type: functional; procedure, shortened: as §1
[4] = Cytotoxicity against human KBVIN cells by SRB assay; assay type: functional; procedure, shortened: as §1
[5] = species: Canis lupus familiaris; experiment: Competitive inhibition of dog brain tubulin using BODIPY FL-vinblastine as substrate at 30 to 100 uM incubated for 30 mins prior to substrate addition measured after 30 mins by fluorescence assay
Procedure, shortened: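 Tubulin 4 μM from fresh dog brain in 25 mM PIPES pH 6.8, 1 mM EGTA, 3 mM MgCl2, preincubated with compound (10, 30, 100 μM) 30 min at 37 °C. BODIPY FL-vinblastine 2 μM then added for another 30 min. Fluorescence (ex 470/em 515 nm) decrease converted to % inhibition. Mean ± SD of at least three independent experiments.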

[6] = tested on: Mus musculus; experiment: Toxicity in athymic Balb/c nu/nu mouse xenografted with human MCF7 cells assessed as death at 4 mg/kg, iv administered as Q3D X 6 regimen; assay type: organism-based; design: dose 4 mg/kg, route intravenous; conditions: in vivo
Procedure, shortened: (§2)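 At 100–300 mm3 tumors, mice sorted into treated and control groups (n = 7). Dosing 4 mg/kg i.v. every 3 days; vehicle 5% PEG400/PBS. Stopped when control tumors reached about 1500 mm3; tumors excised and weighed. Inhibitory rate = [1 − mean treated/control tumor weight] × 100; body weight and deaths recorded.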

[7] = tested on: A549; experiment: Cell cycle arrest in human A549 cells assessed as accumulation at G2/M phase at 3 nM after 24 hrs by propidium iodide staining-based FACS analysis; assay type: functional
Procedure, shortened: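 A549 cells treated 24 h (0.1% DMSO control), washed in PBS, fixed in 70% ice-cold ethanol at 4 °C for 24 h. RNase (0.05 mg/mL, 37 °C, 30 min), then propidium iodide 0.05 mg/mL for 30 min at rt in the dark. Cell-cycle distribution read by flow cytometry.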

[8] = species: Canis lupus familiaris; experiment: (§3) Competitive inhibition of dog brain tubulin using colchicine as substrate incubated for 45 mins prior to substrate addition measured after 45 mins by fluorescence assay
Procedure, shortened: (§4)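 Dog brain tubulin 4 μM in 25 mM PIPES pH 6.8, 1 mM EGTA, 3 mM MgCl2, preincubated with compound (0.1–10 μM) 45 min at 37 °C. […] Mean ± SD, at least three replicates.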

[9] = as §3; design: species or system Canis lupus familiaris; procedure, shortened: as §4
[10] = biological target: T1, Tubulin (Homo sapiens) (UniProt P68371+Q9H4B7+P0DPH7+P68366+Q13509+Q71U36+P04350+Q3ZCM7+P07437+P68363+Q9BQE3+Q6PEY2+Q13885+Q9BVA1+Q9BUF5); experiment: Displacement of [3H]colchine from tubulin (unknown origin) at 1 uM after 10 mins; assay type: protein-complex assay
[11] = tested on: Liver microsome; experiment: Half life in human liver microsomes at 1 uM by LC-MS analysis; assay type: ADME
[12] = biological target: T1, Tubulin (Homo sapiens); experiment: Inhibition of tubulin polymerization in human A549 cells assessed as disappearance of microtubule network at 3 nM after 24 hrs by Hoechst 33342 staining-based immunocytochemistry relative to control; assay type: cell-based
Procedure, shortened: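 A549 cells exposed to compound 24 h (0.1% DMSO control), fixed in 4% paraformaldehyde, permeabilized with 0.1% Triton X-100, blocked with 5% BSA. Stained with anti-α-tubulin (1:2000, 2 h) and a fluorescent anti-mouse secondary (1 h), nuclei with Hoechst 33342. Imaged at 20× for microtubule network loss.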

[13] = biological target: T1, Tubulin (Homo sapiens); experiment: Displacement of [3H]colchine from tubulin (unknown origin) at 5 uM after 10 mins; assay type: protein-complex assay
[14] = tested on: A549; experiment: Cell cycle arrest in human A549 cells assessed as accumulation at G2/M phase after 24 hrs by propidium iodide staining-based FACS analysis; assay type: functional
[15] = species: Canis lupus familiaris; conditions: 10 uM
[16] = biological target: Tubulin; experiment: Inhibition of tubulin (unknown origin) polymerization incubated for 15 mins prior to GTP addition measured after 20 mins by turbidimetry; assay type: protein-complex assay, Homo sapiens
[17] = Aqueous solubility of the compound in phosphate buffer at pH 7.4 after 4 hrs by HPLC-UV method; assay type: physicochemical; conditions: pH 7.4, 4 h
[18] = biological target: T1, Tubulin (Homo sapiens); experiment: Inhibition of tubulin polymerization in human A549 cells assessed as disappearance of microtubule network at 100 nM after 24 hrs by Hoechst 33342 staining-based immunocytochemistry relative to control; assay type: cell-based
[19] = tested on: MCF7; experiment: Antitumor activity against human MCF7 cells xenografted in athymic Balb/c nu/nu mouse assessed as tumor growth inhibition at 4 mg/kg, iv administered as Q3D X 6 regimen; assay type: functional; procedure, shortened: as §2
[20] = tested on: Mus musculus; experiment: Toxicity in athymic Balb/c nu/nu mouse xenografted with human MCF7 cells assessed as change in body weight at 4 mg/kg, iv administered as Q3D X 6 regimen (reference value: 0.10%); assay type: organism-based; design: dose 4 mg/kg, route intravenous; conditions: in vivo; procedure, shortened: as §2
[21] = tested on: A549; experiment: Cell cycle arrest in human A549 cells assessed as accumulation at G2/M phase at 300 nM after 24 hrs by propidium iodide staining-based FACS analysis; assay type: functional

Compound | GI50 [1] [nM] | GI50 [2] [nM] | GI50 [3] [nM] | GI50 [4] [nM] | also measured
COc1ccc2c(c1)CCN2c1nc(C)nc2ccccc12 | 268 | 320 | 243 | 216 | 
COc1ccc2c(c1)CCCN(c1nc(Cl)nc3ccccc13)C2 | 7570 | 11300 | 6810 | 5450 | 
COc1ccc2c(c1)CCCN(c1nc(C)nc3ccccc13)C2 | 16700 | 19600 | 14600 | 14800 | 
COc1ccc2c(c1)NC(=O)CN2c1nc(C)nc2ccccc12 | 3.2 | 2.3 | 1.9 | 2.2 | inhibition [5]: inactive; Activity [6]: Toxic; Activity [7]: Active; inhibition [8]: Dose-dependent effect; IC50 [9]: 550 nM; inhibition [10]: 93%; t1/2 [11]: 54.81 min; inhibition [12]: Active; inhibition [13]: 99%; Activity [14]: Dose-dependent effect
CC[C@]1(O)C[C@H]2CN(CCc3c([nH]c4ccccc34)[C@@](C(=O)OC)(c3cc4c(cc3OC)N(C=O)[C@H]3[C@@](O)(C(=O)OC)[C@H](OC(C)=O)[C@]5(CC)C=CCN6CC[C@]43[C@@H]65)C2)C1 |  |  |  |  | inhibition [15]: 50%
COc1ccc2c(c1)CCCCN2c1nc(Cl)nc2ccccc12 | 191 | 227 | 165 | 197 | 
COc1ccc2c(c1)OCCN2c1nc(C)nc2ccccc12 | 189 | 211 | 198 | 169 | 
Cc1ccc2c(c1)CCCN2c1nc(Cl)nc2ccccc12 | 43 | 48 | 57 | 46 | 
COc1ccc2c(c1)CCN2c1nc(Cl)nc2ccccc12 | 233 | 227 | 165 | 197 | 
COc1ccc2c(c1)C(=O)CCN2c1nc(Cl)nc2ccccc12 | 27 | 28 | 31 | 33 | 
COc1ccc2c(c1)OCCN2c1nc(Cl)nc2ccccc12 | 199 | 153 | 169 | 195 | 
Cc1nc(N2CCCc3cc(Br)ccc32)c2ccccc2n1 | 211 | 178 | 198 | 169 | 
COc1ccc2c(c1)CCCCN2c1nc(C)nc2ccccc12 | 21 | 19 | 18 | 20 | IC50 [16]: 870 nM; solubility [17]: 2.94 µg/mL (≈ 9.2 µM); inhibition [10]: 46%; t1/2 [11]: 24.85 min; inhibition [13]: 89%
CC(=O)O[C@H]1C(=O)[C@@]2(C)[C@H]([C@H](OC(=O)c3ccccc3)[C@]3(O)C[C@H](OC(=O)[C@H](O)[C@@H](NC(=O)c4ccccc4)c4ccccc4)C(C)=C1C3(C)C)[C@]1(OC(C)=O)CO[C@@H]1C[C@@H]2O [PACLITAXEL] | 7.6 | 6.4 | 6 | 1210 | inhibition [18]: inactive
COc1ccc2c(c1)C(O)CCN2c1nc(C)nc2ccccc12 (centres undefined) | 19 | 18 |  | 17 | IC50 [16]: 970 nM; solubility [17]: 8.72 µg/mL (≈ 27.1 µM); inhibition [10]: 75%; t1/2 [11]: 42.44 min; inhibition [13]: 94%
Cc1ccc2c(c1)CCCN2c1nc(C)nc2ccccc12 | 211 | 204 | 187 | 176 | 
COc1ccc2c(c1)CCCN2c1nc(Cl)nc2ccccc12 |  |  |  |  | inhibition in vivo at 4 mg/kg [19]: 22.9%; Activity [6]: Non-toxic; Activity [20]: -7.9%
COc1ccc2c(c1)CCCN2c1nc(C)nc2ccccc12 |  |  |  |  | inhibition in vivo at 4 mg/kg [19]: 47.3%; Activity [20]: -15.7%
COc1cc2c(c(OC)c1OC)-c1ccc(OC)c(=O)cc1[C@@H](NC(C)=O)CC2 |  |  |  |  | Activity [21]: Active; Activity [14]: Dose-dependent effect
COc1ccc2c(c1)N(C)C(=O)CN2c1nc(C)nc2ccccc12 | 19 | 17 | 22 | 25 | IC50 [16]: 1300 nM; inhibition in vivo at 4 mg/kg [19]: 51%; solubility [17]: 4.2 µg/mL (≈ 12.6 µM); Activity [6]: Non-toxic; inhibition [10]: 82%; t1/2 [11]: 22 min; inhibition [13]: 96%; Activity [20]: 2.28%
COc1ccc2c(c1)C(=O)CCN2c1nc(C)nc2ccccc12 | 24 | 19 | 21 | 21 | IC50 [16]: 940 nM; solubility [17]: 1.21 µg/mL (≈ 3.79 µM); inhibition [10]: 56%; t1/2 [11]: 20.89 min; inhibition [13]: 87%
